Tested on: U2OS
Test: Multiplex assay against U2OS
Assay type: toxicity, cell-based
Conditions: human
In short: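 At seeding, live cells were stained with Hoechst33342, BioTracker Green Microtubule Cytoskeleton Dye, MitoTracker Red and Annexin V Alexa Fluor 680. After compound addition they were imaged on a CQ1 microscope at 37°C and 5% CO2, and CellPathfinder machine-learning gating sorted them into Hoechst high-intensity objects or normal cells, with normal cells further split into healthy, pyknosed or fragmented nuclei and pyknosed cells into mitotic or apoptotic. Tubulin, mitochondrial-mass and membrane-permeability phenotypes are given as per cents of cells with healthy nuclei.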

[1] = 12 h, 1 µM, compound concentration 1 uM, replicate 1
[2] = 12 h, 1 µM, compound concentration 1 uM, replicate 2
[3] = 12 h, 10 µM, compound concentration 10 uM, replicate 1
[4] = 12 h, 10 µM, compound concentration 10 uM, replicate 2
[5] = 24 h, 1 µM, compound concentration 1 uM, replicate 1
[6] = 24 h, 1 µM, compound concentration 1 uM, replicate 2
[7] = 24 h, 10 µM, compound concentration 10 uM, replicate 1
[8] = 24 h, 10 µM, compound concentration 10 uM, replicate 2
[9] = 48 h, 1 µM, compound concentration 1 uM, replicate 1
[10] = 48 h, 1 µM, compound concentration 1 uM, replicate 2
[11] = 48 h, 10 µM, compound concentration 10 uM, replicate 1
[12] = 48 h, 10 µM, compound concentration 10 uM, replicate 2

Q: Which “Population Apoptotic (%)” value [1] does the source give for `CCCOc1ccc2[nH]cc(C3=CCNCC3)c2n1.Cl` here?
A: 80%

Q: And the “Population Fragmented Nuclei (%)” value [1]?
A: 31%

Q: What about the “Population Healthy Nuclei (%)” value [1] of the same compound?
A: 58%

Q: What about the “Population Hoechst High Intensity Objects (%)” value [1] of the same compound?
A: 2%

Q: What about the “Population Membrane Permeable-Phenotype (%)” value [1] of the same compound?
A: 2%

Q: And the “Population Mitochondria Different-Phenotype (%)” value [1]?
A: 1%

Q: And the “Population Mitotic Cells (%)” value [1]?
A: 19%

Q: And the “Population Normal (%)” value [1]?
A: 97%

Q: What about the “Population Pyknosed Nuclei (%)” value [1] of the same compound?
A: 9%

Q: What about the “Population Tubulin-Different-Phenotype (%)” value [1] of the same compound?
A: 1%

Q: What about the “Total Cell Count” value [1] of the same compound?
A: 218

Q: What about the “Population Apoptotic (%)” value [2] of the same compound?
A: 87%

Q: And the “Population Fragmented Nuclei (%)” value [2]?
A: 13%

Q: What about the “Population Healthy Nuclei (%)” value [2] of the same compound?
A: 78%

Q: And the “Population Hoechst High Intensity Objects (%)” value [2]?
A: 1%

Q: What about the “Population Membrane Permeable-Phenotype (%)” value [2] of the same compound?
A: 11%

Q: And the “Population Mitochondria Different-Phenotype (%)” value [2]?
A: 7%

Q: What about the “Population Mitotic Cells (%)” value [2] of the same compound?
A: 12%

Q: What about the “Population Normal (%)” value [2] of the same compound?
A: 98%

Q: And the “Population Pyknosed Nuclei (%)” value [2]?
A: 8%

Q: And the “Population Tubulin-Different-Phenotype (%)” value [2]?
A: 5%

Q: What about the “Total Cell Count” value [2] of the same compound?
A: 98

Q: And the “Population Apoptotic (%)” value [3]?
A: 86%

Q: And the “Population Fragmented Nuclei (%)” value [3]?
A: 24%

Q: And the “Population Healthy Nuclei (%)” value [3]?
A: 66%

Q: And the “Population Hoechst High Intensity Objects (%)” value [3]?
A: 4%

Q: And the “Population Membrane Permeable-Phenotype (%)” value [3]?
A: 6%

Q: What about the “Population Mitochondria Different-Phenotype (%)” value [3] of the same compound?
A: 5%

Q: What about the “Population Mitotic Cells (%)” value [3] of the same compound?
A: 13%

Q: What about the “Population Normal (%)” value [3] of the same compound?
A: 96%

Q: And the “Population Pyknosed Nuclei (%)” value [3]?
A: 8%

Q: And the “Population Tubulin-Different-Phenotype (%)” value [3]?
A: 3%

Q: And the “Total Cell Count” value [3]?
A: 275

Q: And the “Population Apoptotic (%)” value [4]?
A: 60%

Q: And the “Population Fragmented Nuclei (%)” value [4]?
A: 17%

Q: What about the “Population Healthy Nuclei (%)” value [4] of the same compound?
A: 74%

Q: What about the “Population Hoechst High Intensity Objects (%)” value [4] of the same compound?
A: 0%

Q: What about the “Population Membrane Permeable-Phenotype (%)” value [4] of the same compound?
A: 12%

Q: And the “Population Mitotic Cells (%)” value [4]?
A: 40%

Q: And the “Population Normal (%)” value [4]?
A: 100%

Q: And the “Population Pyknosed Nuclei (%)” value [4]?
A: 7%

Q: And the “Population Tubulin-Different-Phenotype (%)” value [4]?
A: 6%

Q: What about the “Total Cell Count” value [4] of the same compound?
A: 134

Q: What about the “Population Apoptotic (%)” value [5] of the same compound?
A: 70%

Q: What about the “Population Fragmented Nuclei (%)” value [5] of the same compound?
A: 27%

Q: What about the “Population Healthy Nuclei (%)” value [5] of the same compound?
A: 61%

Q: And the “Population Hoechst High Intensity Objects (%)” value [5]?
A: 1%

Q: And the “Population Membrane Permeable-Phenotype (%)” value [5]?
A: 6%

Q: What about the “Population Mitochondria Different-Phenotype (%)” value [5] of the same compound?
A: 1%

Q: What about the “Population Mitotic Cells (%)” value [5] of the same compound?
A: 29%

Q: And the “Population Normal (%)” value [5]?
A: 98%

Q: And the “Population Pyknosed Nuclei (%)” value [5]?
A: 10%

Q: What about the “Population Tubulin-Different-Phenotype (%)” value [5] of the same compound?
A: 3%

Q: What about the “Total Cell Count” value [5] of the same compound?
A: 252

Q: What about the “Population Apoptotic (%)” value [6] of the same compound?
A: 90%

Q: And the “Population Fragmented Nuclei (%)” value [6]?
A: 18%

Q: And the “Population Healthy Nuclei (%)” value [6]?
A: 73%

Q: What about the “Population Hoechst High Intensity Objects (%)” value [6] of the same compound?
A: 2%

Q: And the “Population Membrane Permeable-Phenotype (%)” value [6]?
A: 3%

Q: What about the “Population Mitochondria Different-Phenotype (%)” value [6] of the same compound?
A: 3%

Q: What about the “Population Mitotic Cells (%)” value [6] of the same compound?
A: 9%

Q: What about the “Population Normal (%)” value [6] of the same compound?
A: 97%

Q: And the “Population Pyknosed Nuclei (%)” value [6]?
A: 8%

Q: And the “Population Tubulin-Different-Phenotype (%)” value [6]?
A: 2%

Q: And the “Total Cell Count” value [6]?
A: 138

Q: And the “Population Apoptotic (%)” value [7]?
A: 92%

Q: What about the “Population Fragmented Nuclei (%)” value [7] of the same compound?
A: 25%

Q: What about the “Population Healthy Nuclei (%)” value [7] of the same compound?
A: 66%

Q: What about the “Population Hoechst High Intensity Objects (%)” value [7] of the same compound?
A: 3%

Q: And the “Population Membrane Permeable-Phenotype (%)” value [7]?
A: 5%

Q: And the “Population Mitochondria Different-Phenotype (%)” value [7]?
A: 3%

Q: And the “Population Mitotic Cells (%)” value [7]?
A: 7%

Q: And the “Population Normal (%)” value [7]?
A: 96%

Q: What about the “Population Pyknosed Nuclei (%)” value [7] of the same compound?
A: 8%

Q: And the “Population Tubulin-Different-Phenotype (%)” value [7]?
A: 3%

Q: What about the “Total Cell Count” value [7] of the same compound?
A: 323

Q: What about the “Population Apoptotic (%)” value [8] of the same compound?
A: 72%

Q: What about the “Population Fragmented Nuclei (%)” value [8] of the same compound?
A: 14%

Q: What about the “Population Healthy Nuclei (%)” value [8] of the same compound?
A: 78%

Q: What about the “Population Hoechst High Intensity Objects (%)” value [8] of the same compound?
A: 0%

Q: And the “Population Membrane Permeable-Phenotype (%)” value [8]?
A: 11%

Q: What about the “Population Mitochondria Different-Phenotype (%)” value [8] of the same compound?
A: 2%

Q: And the “Population Mitotic Cells (%)” value [8]?
A: 27%

Q: What about the “Population Normal (%)” value [8] of the same compound?
A: 99%

Q: And the “Population Pyknosed Nuclei (%)” value [8]?
A: 6%

Q: And the “Population Tubulin-Different-Phenotype (%)” value [8]?
A: 4%

Q: What about the “Total Cell Count” value [8] of the same compound?
A: 162

Q: What about the “Population Apoptotic (%)” value [9] of the same compound?
A: 91%

Q: And the “Population Fragmented Nuclei (%)” value [9]?
A: 19%

Q: And the “Population Healthy Nuclei (%)” value [9]?
A: 69%

Q: And the “Population Hoechst High Intensity Objects (%)” value [9]?
A: 2%

Q: What about the “Population Membrane Permeable-Phenotype (%)” value [9] of the same compound?
A: 5%

Q: And the “Population Mitochondria Different-Phenotype (%)” value [9]?
A: 3%

Q: What about the “Population Mitotic Cells (%)” value [9] of the same compound?
A: 8%

Q: What about the “Population Normal (%)” value [9] of the same compound?
A: 97%

Q: And the “Population Pyknosed Nuclei (%)” value [9]?
A: 10%

Q: What about the “Population Tubulin-Different-Phenotype (%)” value [9] of the same compound?
A: 1%

Q: And the “Total Cell Count” value [9]?
A: 350

Q: And the “Population Apoptotic (%)” value [10]?
A: 75%

Q: And the “Population Healthy Nuclei (%)” value [10]?
A: 74%

Q: And the “Population Membrane Permeable-Phenotype (%)” value [10]?
A: 9%

Q: And the “Population Mitotic Cells (%)” value [10]?
A: 25%

Q: And the “Population Pyknosed Nuclei (%)” value [10]?
A: 6%

Q: What about the “Population Tubulin-Different-Phenotype (%)” value [10] of the same compound?
A: 3%

Q: What about the “Total Cell Count” value [10] of the same compound?
A: 183

Q: What about the “Population Apoptotic (%)” value [11] of the same compound?
A: 100%

Q: And the “Population Fragmented Nuclei (%)” value [11]?
A: 18%

Q: And the “Population Healthy Nuclei (%)” value [11]?
A: 75%

Q: What about the “Population Hoechst High Intensity Objects (%)” value [11] of the same compound?
A: 4%

Q: What about the “Population Membrane Permeable-Phenotype (%)” value [11] of the same compound?
A: 5%

Q: What about the “Population Mitochondria Different-Phenotype (%)” value [11] of the same compound?
A: 2%

Q: What about the “Population Mitotic Cells (%)” value [11] of the same compound?
A: 0%

Q: And the “Population Normal (%)” value [11]?
A: 95%

Q: What about the “Population Pyknosed Nuclei (%)” value [11] of the same compound?
A: 6%

Q: What about the “Population Tubulin-Different-Phenotype (%)” value [11] of the same compound?
A: 3%

Q: And the “Total Cell Count” value [11]?
A: 423

Q: What about the “Population Apoptotic (%)” value [12] of the same compound?
A: 94%

Q: What about the “Population Fragmented Nuclei (%)” value [12] of the same compound?
A: 13%

Q: And the “Population Healthy Nuclei (%)” value [12]?
A: 78%

Q: And the “Population Hoechst High Intensity Objects (%)” value [12]?
A: 0%

Q: And the “Population Membrane Permeable-Phenotype (%)” value [12]?
A: 6%

Q: And the “Population Mitochondria Different-Phenotype (%)” value [12]?
A: 3%

Q: What about the “Population Mitotic Cells (%)” value [12] of the same compound?
A: 5%

Q: And the “Population Normal (%)” value [12]?
A: 99%

Q: What about the “Population Pyknosed Nuclei (%)” value [12] of the same compound?
A: 7%

Q: And the “Total Cell Count” value [12]?
A: 243
